Viability and IC50 data for eight molecules are collected here from ChEMBL document CHEMBL4004818, “Montagnuphilones A-G, Azaphilones from Montagnulaceae sp. DM0194, a Fungal Endophyte of Submerged Roots of Persicaria amphibia” (J Nat Prod, 2017).

Broadly, the IC50 is the midpoint of a concentration-inhibition curve.

A short description of series [1]: Cytotoxicity against LPS-induced mouse RAW264.7 cells assessed as cell survival up to 100 uM by MTT assay relative to control. Type of series: cell-based. Conditions: LPS-induced RAW264.7 cells, read-out: Survival. In a few lines: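 MTT viability assay on LPS-activated RAW264.7 cells, the same cells used for the NO assay; tested at concentrations up to 100 μM; triplicate experiments.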
On the technique in general: Formazan colour is commonly taken as a measure of viable cells.

Series [2] deals with RAW264.7. Nature of the series: Antiinflammatory activity in mouse RAW264.7 cells assessed as inhibition of LPS-induced nitric oxide production preincubated for 2 hrs followed by LPS stimulation measured after 18 hrs by Griess assay. It is filed as functional, cell-based. In a few lines:
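LPS-activated RAW264.7 macrophages; nitric oxide production measured and IC50 derived; L-NAME as positive control; triplicate experiments.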

For `Cc1cc(O)cc(O)c1C(=O)O[C@@]1(C)C(=O)C2=C(C=C(/C=C/CO)OC2)C[C@H]1O`, the viability in series [1] stood at 90%. Also, the IC50 in series [2] was 9.2 µM.
For the molecule `Cc1cc(O)cc(O)c1C(=O)O[C@@H]1CC2=C(CO[C@](O)(CCC(=O)O)C2)C(=O)[C@]1(C)O` (relative stereo), in series [1], the viability came to 90%.
The same measure, in the same setting: the same measure for `Cc1cc(O)cc(O)c1C(=O)O[C@@H]1CC2=C(CO[C@@](O)(CCCO)C2)C(=O)[C@]1(C)O` (relative stereo): 90%.
As for `Cc1cc(O)cc(O)c1C(=O)O[C@@H]1CC2=C(COC(/C=C/C(=O)O)=C2)C(=O)[C@]1(C)O` (relative stereo), in series [1], the viability worked out at 90%.
In the case of `Cc1cc(O)cc(O)c1C(=O)O[C@@H]1CC2=C(CO[C@](O)(CCCO)C2)C(=O)[C@]1(C)O` (relative stereo), the viability in series [1] amounted to 90%. Further, in series [2], the IC50 amounted to 25.5 µM.
Regarding `Cc1cc(O)cc(O)c1C(=O)O[C@@H]1CC2=C(CO[C@@](O)(CCC(=O)O)C2)C(=O)[C@]1(C)O` (relative stereo), the viability in series [1] turned out to be 90%.
Turning to `Cc1cc(O)cc(O)c1C(=O)O[C@@H]1CC2=C(COC(CCC(=O)O)=C2)C(=O)[C@]1(C)O` (relative stereo), the viability in series [1] was 90%. Besides, the IC50 in series [2] is 39.6 µM.
Turning to `COC(=O)[C@@H](N)CCCNC(=N)N[N+](=O)[O-]` [L-NAME], the IC50 in series [2] was 30.6 µM.
